17 molecules from ChEMBL document CHEMBL1147419, “Inhibition of estrone sulfatase (ES) by alkyl and cycloalkyl ester derivatives of 4-[(aminosulfonyl)oxy] benzoic acid” (Bioorg Med Chem Lett, 2004) can be followed below.

Data set [1] can be described thus: Partition coefficient (logP). Format: physicochemical. The following applies: octanol/water.
A short description of data set [2]: pKa value was determined. The data set is classed as physicochemical. Put shortly: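 The starting phenols' pKa was measured spectroscopically from the change in phenolic UV absorption under acidic (pH 2), pH 9 and basic (pH 11) conditions.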
The target in data set [3] is T1, Steryl-sulfatase (Homo sapiens) (UniProt P08842).
T1 sequence (whole entry): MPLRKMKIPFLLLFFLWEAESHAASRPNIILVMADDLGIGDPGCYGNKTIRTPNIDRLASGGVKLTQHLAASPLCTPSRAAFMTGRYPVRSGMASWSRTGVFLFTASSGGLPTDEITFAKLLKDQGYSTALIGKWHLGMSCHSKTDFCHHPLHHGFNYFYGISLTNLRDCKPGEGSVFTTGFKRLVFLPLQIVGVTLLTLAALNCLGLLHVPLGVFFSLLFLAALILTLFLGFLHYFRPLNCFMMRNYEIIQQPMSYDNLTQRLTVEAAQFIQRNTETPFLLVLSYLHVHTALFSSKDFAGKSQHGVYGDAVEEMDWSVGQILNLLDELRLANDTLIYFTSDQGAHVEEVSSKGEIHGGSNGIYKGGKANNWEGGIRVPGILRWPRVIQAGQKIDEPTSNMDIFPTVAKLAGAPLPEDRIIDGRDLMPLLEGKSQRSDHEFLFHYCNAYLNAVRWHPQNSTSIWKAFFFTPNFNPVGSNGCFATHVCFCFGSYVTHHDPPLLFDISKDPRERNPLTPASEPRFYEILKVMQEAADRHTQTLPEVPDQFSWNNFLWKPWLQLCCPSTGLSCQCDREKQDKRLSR
The following applies: 0.25 uM.

In data set [4] the target is T1, Steryl-sulfatase (Homo sapiens). Description: Inhibitory activity against estrone sulfatase at 20 uM (initial screening). In short, it runs like this:
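Placental microsomes, diluted to 115 µg/mL in 0.05 M Tris-HCl pH 7.2 and pre-warmed 5 min at 37 °C, incubated 20 min at 37 °C with ³H-estrone sulfate (20 µM/tube, 300,000 dpm). Inhibitors were added in ethanol, then dried under nitrogen. Toluene quench, then toluene-phase radioactivity counted by scintillation. Triplicates, uninhibited controls, boiled-microsome blanks.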

For data set [5], the target named is T2, Steryl-sulfatase (Homo sapiens, UniProt P08842).
T2 sequence (P08842 whole entry): T1 sequence (whole entry)
Description: Inhibition of estrone sulfatase.

Structures are written as SMILES.

In turn, `C[C@]12CC[C@@H]3c4ccc(OS(N)(=O)=O)cc4CCC3[C@@H]1CCC2=O` (single isomer, unassigned) [EMATE] had a logP in data set [1] of 3.8. This molecule also registered a pKa in data set [2] of 8.37.
Taken in the same sequence, the figures for `CCCCCCCCCOC(=O)c1ccc(OS(N)(=O)=O)cc1` were 4.68 and 8.39.
Taken in the same sequence, the figures for `CCCCCCCCCCOC(=O)c1ccc(OS(N)(=O)=O)cc1` were 5.08 and 8.09.
As to `NS(=O)(=O)Oc1ccc2c3c(c(=O)oc2c1)CCCCC3` [IROSUSTAT], the logP in data set [1] came out at 2.65. This molecule gave a pKa in data set [2] of 8.27. The same molecule displayed an inhibition in data set [3] of 56%.
On to `COC(=O)c1ccc(OS(N)(=O)=O)cc1`, for which, in data set [1], the logP turned out to be 1.49.
Regarding `CCCCOC(=O)c1ccc(OS(N)(=O)=O)cc1`, in data set [1], the logP amounted to 2.7.
In data set [1], `NS(=O)(=O)Oc1ccc(C(=O)OC2CCCCCCC2)cc1` registered a logP of 3.87. In data set [2], this molecule came in with a pKa of 8.09. The molecule also yielded an inhibition in data set [4] of 82%. This molecule yielded an IC50 in data set [5] of 170 nM.
Consider `NS(=O)(=O)Oc1ccc(C(=O)OC2CCCCCC2)cc1`, for which the logP in data set [1] came to 3.47. The same molecule gave a pKa in data set [2] of 8.88. The molecule further yielded an inhibition in data set [4] of 87%. The molecule also gave an IC50 in data set [5] of 500 nM.
In turn, `CCCCCCCOC(=O)c1ccc(OS(N)(=O)=O)cc1` displayed a logP in data set [1] of 3.89.
Same read-out and setting: the value for `CCOC(=O)c1ccc(OS(N)(=O)=O)cc1` was 1.84; that for `CCCOC(=O)c1ccc(OS(N)(=O)=O)cc1` was 2.3.
The same measure, in the same setting: the value for `CCCCCCOC(=O)c1ccc(OS(N)(=O)=O)cc1` was 3.49.
Take `NS(=O)(=O)Oc1ccc(C(=O)OC2CCCC2)cc1`: the logP in data set [1] was 2.68. The molecule further came in with a pKa in data set [2] of 8.73. Moreover, in data set [4], the inhibition turned out to be 62%. This molecule registered an IC50 in data set [5] of 9300 nM.
On to `CCCCCCCCOC(=O)c1ccc(OS(N)(=O)=O)cc1`, for which the logP in data set [1] turned out to be 4.29. Moreover, the pKa in data set [2] was found to be 8.09.
`NS(=O)(=O)Oc1ccc(C(=O)OC2CCCCC2)cc1` gave a logP in data set [1] of 3.08. Besides, the pKa in data set [2] stood at 8.81. Further, the inhibition in data set [4] was 84%. For the same molecule, in data set [5], the half-inhibitory concentration (IC50) is 1700 nM.
`Cc1cc(=O)oc2cc(OS(N)(=O)=O)ccc12`: the log partition coefficient (logP) in data set [1] came to 1.6. In addition, the pKa in data set [2] worked out at 8. Also, it took 13800 nM to reach half-maximal inhibition in data set [5] (IC50).
In data set [1], `CCCCCOC(=O)c1ccc(OS(N)(=O)=O)cc1` came in with a logP of 3.1.

Broadly, the logP is a log measure of how a compound divides between an organic and an aqueous phase. A higher logP goes with higher lipophilicity. As usually defined, the pKa is the pH at which an ionisable group is half protonated. What is called inhibition is the change of the read-out against control, counted positive when it falls. The term IC50 denotes the concentration needed to halve the response being measured.
